These results are taken from PubChem BioAssay AID540312 (Sanford-Burnham Center for Chemical Genomics, 2011).

Activity calls are given as the source filed them.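 The calls were made as follows: active = mean EC50 of 20 µM or lower; inactive = the rest.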

For this assay, the target named is CHO-CHOP luciferase reporter, UPR activation, luminescence. Nature of the assay: PERK-eIF2a-CHOP apoptotic UPR arm activators, SAR follow-up, CHO-CHOP cells, luminescence (AID 540312). An outline of the steps:
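Schedule: 16–18 h cell rest, then 6 h compound treatment, 37 °C / System: CHO-CHOP cells with stably transfected luciferase reporter of PERK-eIF2a-CHOP pathway / Measured by: Steady-Glo luminescence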
The term EC50 denotes the concentration needed to bring the measured effect to its halfway point. On to `O=C(Nc1nc2c(F)cc(F)cc2s1)c1ccccc1`, for which the EC50 was > 80 µM (inactive).

For the molecule `O=C(Nc1nc2c(Cl)cc(Cl)cc2s1)c1ccccn1`, the EC50 is 10.6 µM.

As for `O=C(Nc1nc2ccc(F)cc2s1)c1ccccn1`, the EC50 is 12.6 µM.

For the molecule `Cc1cc(C)c2nc(NC(=O)c3ccccn3)sc2c1`, the EC50 is 7.56 µM.

For `O=C(Nc1ccc(S(=O)(=O)N2CCNCC2)cc1)c1ccc([N+](=O)[O-])o1`, the EC50 result was “inactive”.

In the case of `O=C(Nc1ccc(S(=O)(=O)N2CCCC2)cc1)c1ccc([N+](=O)[O-])o1`, the EC50 is 0.742 µM.

On to `O=C(Nc1ccc(S(=O)(=O)N2CCOCC2)cc1)c1ccco1`, for which the EC50 is > 80 µM (inactive).

With `O=C(Nc1cccc(S(=O)(=O)N2CCOCC2)c1)c1ccco1`, the EC50 is > 80 µM (inactive).

As for `O=C(Nc1nc2c(F)cc(F)cc2s1)c1cccnc1`, the EC50 is > 80 µM (inactive).

Regarding `O=C(Nc1ccc(S(=O)(=O)N2CCOCC2)cc1)c1ccc([N+](=O)[O-])s1`, the EC50 is 13.5 µM.

Regarding `O=C(Nc1nc2ccccc2s1)c1cccnc1`, the EC50 is > 80 µM (inactive).

On to `Fc1cc(F)c2nc(NCc3ccccn3)sc2c1`, for which the EC50 is > 80 µM (inactive).

`CC1CN(S(=O)(=O)c2ccc(NC(=O)c3ccco3)cc2)CC(C)O1` (stereo unspecified): the EC50 is > 80 µM (inactive).

`O=C(Nc1nc2ccccc2s1)c1ccccn1`: the EC50 is > 80 µM (inactive).

In the case of `O=C(Nc1ccc(S(=O)(=O)N2CCOCC2)cc1)c1ccc([N+](=O)[O-])cc1`, the EC50 is > 80 µM (inactive).

On to `O=C(Nc1ccc(S(=O)(=O)N2CCOCC2)cc1)c1ccc(Br)o1`, for which the EC50 is > 80 µM (inactive).

As to `O=C(Nc1nc2c(F)cc(F)cc2s1)c1ccccn1`, the EC50 is 7.22 µM.

On to `O=C(Nc1ccc(S(=O)(=O)N2CCOCC2)cc1)c1cccs1`, for which the EC50 is > 80 µM (inactive).

As to `O=C(Nc1ccc(S(=O)(=O)N2CCOCC2)cc1)c1ccc([N+](=O)[O-])o1`, the EC50 is 2.28 µM.

As to `O=C(Nc1nc2c(F)cc(F)cc2s1)c1ccncc1`, the EC50 is > 80 µM (inactive).

Turning to `O=C(Nc1ccc(S(=O)(=O)c2ccccc2)cc1)c1ccc([N+](=O)[O-])o1`, the EC50 is 1.09 µM.

As for `Cc1ccc(C(=O)Nc2ccc(S(=O)(=O)N3CCOCC3)cc2)o1`, the EC50 was > 80 µM (inactive).

As to `O=C(Nc1ccc(S(=O)(=O)N2CCOCC2)cc1)c1ccccc1`, the EC50 is > 80 µM (inactive).

With `O=C(Nc1ccc(S(=O)(=O)N2CCC(O)CC2)cc1)c1ccc([N+](=O)[O-])o1`, the EC50 was 2.02 µM.

For the molecule `CC1CCN(S(=O)(=O)c2ccc(NC(=O)c3ccc([N+](=O)[O-])o3)cc2)CC1`, the EC50 is 0.541 µM.

`O=C(Nc1nc2c(F)cccc2s1)c1ccccn1`: the concentration giving a half-maximal response (EC50) was 5.83 µM.

As to `O=C(Nc1ccc(S(=O)(=O)C2CCCCC2)cc1)c1ccc([N+](=O)[O-])o1`, the EC50 was 0.676 µM.

Regarding `O=C(Nc1ccc(C(=O)N2CCOCC2)cc1)c1ccco1`, the EC50 was > 80 µM (inactive).

`CC1(C)CCN(S(=O)(=O)c2ccc(NC(=O)c3ccc([N+](=O)[O-])o3)cc2)CC1`: the EC50 is 0.494 µM.

In the case of `O=C(Nc1ccc(S(=O)(=O)N2CCCCC2)cc1)c1ccc([N+](=O)[O-])o1`, the EC50 was 1.75 µM.

For `O=C(Nc1nc2ccccc2s1)c1ccncc1`, the EC50 was > 80 µM (inactive).
